Assay outcomes from PubChem BioAssay.
PvdQ inh – P. aeruginosa PvdQ acylase inhibitors, primary screen, biochemical, fluorescence, plate reader and imaging, single point; AID 488965, 2010; hit rate 0.063% among 340,000; purified PvdQ acylase; inhibition, % at 10 µM; PvdQ acylase [Pseudomonas aeruginosa LESB58]; in the data active = inhibition above about 30%, passing the limit was not always enough
ERp5 block – inhibitors of ERp5-driven insulin aggregation, primary screen, biochemical, turbidity, absorbance 650 nm, single point; AID 651711, 2012; hit rate 0.05% among 350,000; inhibition, % at 9.99 µM; 90 min; Protein disulfide-isomerase A6 (Homo sapiens), Q15084;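 active = mean replicate inhibition above about 25%, with every replicate also reaching it, limit read from the data, passing the limit was not always enough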
Target sequence (Q15084 whole entry, looked up): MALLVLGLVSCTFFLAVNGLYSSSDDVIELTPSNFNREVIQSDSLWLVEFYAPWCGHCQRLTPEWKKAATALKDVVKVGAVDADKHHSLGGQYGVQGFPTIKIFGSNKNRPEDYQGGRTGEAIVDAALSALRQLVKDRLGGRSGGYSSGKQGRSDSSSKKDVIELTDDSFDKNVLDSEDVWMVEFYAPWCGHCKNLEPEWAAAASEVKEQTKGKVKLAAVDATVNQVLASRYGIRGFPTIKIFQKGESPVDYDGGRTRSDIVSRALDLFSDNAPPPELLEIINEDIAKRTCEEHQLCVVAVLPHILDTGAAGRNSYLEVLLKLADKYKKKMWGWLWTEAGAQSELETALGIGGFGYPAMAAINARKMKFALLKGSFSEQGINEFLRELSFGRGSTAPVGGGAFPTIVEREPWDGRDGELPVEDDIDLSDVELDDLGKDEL
rRNA inh HTS – reduced GFP signal of wild-type E. coli, primary screen, bacterial rRNA inhibitor project, GFP/RFP fluorescence, OD600, single point; E. coli WT GFP vs humanized-ribosome RFP mutants, 24 h; hits give low values; DMSO median 0, no signal -100; AID 720706, 2013; GFP signal change (wild-type ribosome), % (concentration not given with the values); hit rate 1.6% among 350,000;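 active = significant combined selectivity score with lowered wild-type GFP, culture density cut under 30%, mutant RFP and density less affected; inactive = any of these conditions unmet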
Env fusion inh – inhibitors of HIV-1 Env-driven cell-cell fusion, primary screen, HeLa-JRFL effector, CEM21 target cells, luciferase. inhibition, % at 12.3 µM. hit rate 1.1% among 360,000. AID 651610, 2012;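 active = mean replicate inhibition score of at least 50 and every replicate individually at or above 50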
PDI inh – inhibitors of human PDI, primary screen, biochemical, turbidity, single point, plate reader. inhibition, % at 10 µM. Protein disulfide-isomerase (Homo sapiens), P07237. PDI insulin aggregation turbidity, A650, 90 min. hit rate 0.052% among 350,000;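 active = mean inhibition across replicates of 30% or more, whatever share of single replicates reach that level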
FN deposition inh – inhibitors of fibronectin matrix deposition, primary screen, AH1F cells, Alexa488-fibronectin fluorescence, plate reader | AH1F fibroblasts, overnight | hit rate 0.086% among 350,000 | inhibition, % at 12.6 µM | AID 743247, 2014;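 active = mean inhibition across replicates of 30% or more, regardless of how many single replicates reach that level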
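Measured by – fluorescence 485/525 nm · System – AH1F fibroblast monolayer, labelled fibronectin deposition · Amount – 10000 cells per well · Buffer or medium – serum-reduced DMEM (2% serum) · Doses – single dose, pinned · Also added – fluorescent fibronectin at 24 nM final · Schedule – 1 h cell attachment, overnight exposure to compound and label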
Numbers stand for hits; i = inactive; nt = not tested or not shown; [ ] = remark or other dose. An excerpt weighted towards active compounds, which were near 2.2% of everything screened.

SMILES | PvdQ inh | ERp5 block | rRNA inh HTS | Env fusion inh | PDI inh | FN deposition inh
C[C@H](CO)N1C[C@H](C)[C@@H](CN(C)S(=O)(=O)c2ccccc2)OCCCC[C@H](C)Oc2ccc(NS(=O)(=O)c3ccc(Cl)cc3)cc2C1=O | nt | i | i | i | nt | i
COc1cc(C(=O)N(C)CCOc2ccc(C)cc2)ccc1OC1CCN(C(C)=O)CC1 | i | i | nt | i | i | i
COc1ccc2c3c(n(C)c2c1)[C@@H](CO)N(C(=O)CC1CC1)CC31CCN(C(=O)CC2CC2)CC1 | nt | i | i | i | nt | nt
CO[C@H]1CN(C)C(=O)c2ccc(NC(=O)CC(F)(F)F)cc2OC[C@H](C)N(C(C)=O)C[C@@H]1C | nt | i | i | nt | nt | i
O=C(N1CCN(c2ccccc2)CC1)C12CC3CC(CC(C3)C1)C2 | i | i | i | nt | i | nt
C[C@@H]1CN([C@H](C)CO)C(=O)c2cc(NC(=O)C3CCCCC3)ccc2O[C@@H](C)CCCCO[C@H]1CN(C)S(=O)(=O)c1ccc(Cl)cc1 | nt | i | i | i | nt | i
c1coc(-c2nc3ccccc3nc2-c2ccco2)c1 | i | i | -28 | nt | i | nt
Cc1cc(-c2nnc(SCC(=O)Nc3nc(-c4ccc(Cl)cc4)cs3)o2)no1 | i | i | -33.2 | i | i | i
Cc1ccccc1-c1cnn(-c2cccc([N+](=O)[O-])c2)c1N | i | i | -46.0 | i | i | nt
CC(C)NC(=O)Nc1ccc2c(c1)C(=O)N([C@@H](C)CO)C[C@H](C)[C@H](CN(C)Cc1ccc3c(c1)OCO3)OCCCC[C@@H](C)O2 | nt | nt | i | i | nt | i
Cc1occc1-c1nnc(SCC(=O)Nc2ccccc2-c2ccccc2)n1C | i | nt | nt | i | i | i
CC[C@H](C)Cc1cn([C@@H](CCCN=C(N)N)C(=O)NCCCCCCCCCCC(=O)N2CCNCC2)nn1 | i | i | -37 | i | i | i
CCc1noc(C)c1C(=O)N1CCN(c2ccc([N+](=O)[O-])cc2)CC1 | nt | i | i | i | i | i
Nc1nnc(SC2CC(=O)N(c3ccccc3)C2=O)s1 (configuration not stated) | i | nt | nt | 58.2 | i | i
CC(C)NC(=O)Nc1ccc2c(c1)CC(=O)N([C@@H](C)CO)C[C@H](C)[C@H](CN(C)S(=O)(=O)c1cccs1)O2 | nt | i | i | 57[16.7 µM] | nt | i
O=C(/C=C/c1cccs1)Nc1ccncc1 | 35.8 | i | i | i | i | i
C[C@@H]1CCCCO[C@@H](CN(C)S(=O)(=O)c2ccc(F)cc2)[C@H](C)CN([C@H](C)CO)C(=O)c2cc(NC(=O)C3CCCCC3)ccc2O1 | nt | i | i | i | nt | i
Nc1cccn2c(-c3ccc(Cl)cc3)cnc12 | i | i | i | i | i | i
C[C@@H]1CN([C@@H](C)CO)C(=O)c2cc(NC(=O)Nc3cccc4ccccc34)ccc2O[C@@H](C)CCCCO[C@H]1CN(C)C(=O)c1ccccc1 | nt | i | i | 60.7[16.7 µM] | i | nt
CC(=O)N(C)C[C@@H]1Oc2ccc(N)cc2C(=O)N(C)C[C@@H]1C | nt | nt | i | nt | nt | i
CCNC(=S)N(CCc1c(C)[nH]c2ccc(F)cc12)Cc1cccnc1 | i | i | -27 | i | i | i
O=C1N[C@H](Cc2ccccc2)COCc2cnnn2CC[C@@H]1Cc1cccc(Cl)c1 | nt | nt | i | nt | nt | i
COc1cccc(C(=O)/C=C2\Sc3ccccc3N2C)c1 | i | i | -28 | i | i | i
CCN1C(=O)[C@H]2[C@H]3CN=C(SCc4ccc(C)cc4)N3[C@@](CC)(C(=O)OC)[C@H]2C1=O | i | i | i | i | i | i
C[C@]12CC[C@H]3C(=CCc4cc(O)ccc43)[C@@H]1CCC2=O | i | i | i | i | 33.3 | i
Cc1ccc(S(=O)(=O)N(C)C[C@@H]2Oc3cc(C4=CCCC4)ccc3S(=O)(=O)N([C@@H](C)CO)C[C@H]2C)cc1 | nt | i | i | 58[16.7 µM] | nt | nt
CCn1nnc(NC(=O)c2ccc([N+](=O)[O-])o2)n1 | i | i | -23 | i | i | nt
COc1ccc2c3c([nH]c2c1)[C@H](CO)N(C(=O)c1ccccc1)CC31CCN(C(=O)NC(C)C)CC1 | nt | i | i | nt | nt | nt
N/C(=N\OC(=O)C1CC1)c1ccc([N+](=O)[O-])s1 | i | i | -55.1 | i | i | i
COc1ccc(C(=O)N(Cc2ccccc2)Cc2cc3cc4c(cc3[nH]c2=O)OCCO4)cc1 | i | nt | nt | 59.1 | i | nt
